# Data taken from ChEMBL document CHEMBL2417534, “Discovery and SAR of a novel series of GIRK1/2 and GIRK1/4 activators” (Bioorg Med Chem Lett, 2013).
# Assays:
# Kir3.1/Kir3.2 [1] = molecular target: T1, Kir3.1/Kir3.2 (Homo sapiens, UniProt P48051+P48549); test: Activation of GIRK1/2 (unknown origin) transfected in HEK293 cells after 4 mins by thallium flux-based fluorescence assay; type: cell-based
# T1 sequence (P48549 whole entry): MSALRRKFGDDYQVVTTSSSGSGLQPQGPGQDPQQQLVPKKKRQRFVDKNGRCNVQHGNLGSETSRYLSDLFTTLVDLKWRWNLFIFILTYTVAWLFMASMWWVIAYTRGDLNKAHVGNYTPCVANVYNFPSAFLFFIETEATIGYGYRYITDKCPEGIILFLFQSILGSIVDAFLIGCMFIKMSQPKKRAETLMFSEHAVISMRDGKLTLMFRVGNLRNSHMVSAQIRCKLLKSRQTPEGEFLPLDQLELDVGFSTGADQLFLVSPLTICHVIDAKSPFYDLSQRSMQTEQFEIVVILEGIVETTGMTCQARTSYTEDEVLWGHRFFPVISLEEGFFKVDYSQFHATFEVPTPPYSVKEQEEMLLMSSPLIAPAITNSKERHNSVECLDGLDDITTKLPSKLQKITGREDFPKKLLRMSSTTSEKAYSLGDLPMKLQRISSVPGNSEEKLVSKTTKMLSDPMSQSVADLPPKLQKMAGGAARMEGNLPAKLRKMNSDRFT
# T1 sequence (P48051 whole entry): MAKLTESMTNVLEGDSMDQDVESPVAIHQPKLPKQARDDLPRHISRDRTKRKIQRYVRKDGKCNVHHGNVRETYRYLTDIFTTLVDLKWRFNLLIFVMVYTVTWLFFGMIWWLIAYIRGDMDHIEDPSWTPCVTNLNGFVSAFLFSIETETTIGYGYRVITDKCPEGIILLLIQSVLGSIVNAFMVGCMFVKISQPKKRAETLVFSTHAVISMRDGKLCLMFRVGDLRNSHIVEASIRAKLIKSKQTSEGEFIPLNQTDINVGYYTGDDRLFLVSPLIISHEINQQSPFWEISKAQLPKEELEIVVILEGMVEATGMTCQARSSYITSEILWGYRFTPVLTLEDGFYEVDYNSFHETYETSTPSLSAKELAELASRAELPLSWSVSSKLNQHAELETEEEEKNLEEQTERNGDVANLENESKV
# Summary of the method: (§1)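 Loaded with 0.5 μM Thallos-AM for ~60 min at room temperature in HEPES-buffered HBSS pH 7.4. Fluorescence read at 1 Hz, F/F0 minus vehicle, slope after stimulus. Potency from triplicates. Efficacy normalised to reference activator set at 100%.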
# Kir3.1/Kir3.4 [2] = molecular target: T2, Kir3.1/Kir3.4 (Homo sapiens, UniProt P48544+P48549); test: Activation of GIRK1/4 (unknown origin) transfected in HEK293 cells after 4 mins by thallium flux-based fluorescence assay; type: cell-based
# T2 sequence (P48549 whole entry): T1 sequence (P48549 whole entry)
# T2 sequence (P48544 whole entry): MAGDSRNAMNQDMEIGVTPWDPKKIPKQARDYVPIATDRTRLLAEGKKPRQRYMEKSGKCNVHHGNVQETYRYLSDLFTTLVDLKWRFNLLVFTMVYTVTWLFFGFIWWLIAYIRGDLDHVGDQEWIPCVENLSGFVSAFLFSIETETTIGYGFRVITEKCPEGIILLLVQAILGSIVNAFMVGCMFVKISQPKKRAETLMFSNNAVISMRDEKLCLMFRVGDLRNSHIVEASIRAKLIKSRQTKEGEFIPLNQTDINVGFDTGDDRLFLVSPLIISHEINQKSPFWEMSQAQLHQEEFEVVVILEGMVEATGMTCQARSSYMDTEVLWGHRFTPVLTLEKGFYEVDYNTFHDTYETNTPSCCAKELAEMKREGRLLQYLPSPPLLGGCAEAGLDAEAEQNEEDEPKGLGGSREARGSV
# Summary of the method: as §1, with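 “7.4. Compounds (11-point, threefold dilutions) added 4 min before a thallium sulfate/bicarbonate stimulus.” for “7.4.”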
# [3] = molecular target: T3, Kir3.1/Kir3.4 (Homo sapiens) (UniProt P48549+P48544); test: Activation of GIRK1/4 (unknown origin) transfected in HEK293 cells at 20 uM after 4 mins by thallium flux-based fluorescence assay relative to ML297; type: cell-based
# Summary of the method: (§2)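 Single-concentration thallium flux in HEK-293 cells stably expressing GIRK1/GIRK2 or GIRK1/GIRK4, loaded with 0.5 μM Thallos-AM for ~60 min at room temperature. 20 μM compound in 0.2% DMSO/HEPES-buffered HBSS (pH 7.4) added, followed 4 min later by a Tl2SO4 bicarbonate stimulus. Read-out is the slope of F/F0 after stimulus, vehicle-subtracted, expressed relative to reference activator.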
# [4] = molecular target: T4, Kir3.1/Kir3.2 (Homo sapiens) (UniProt P48549+P48051); test: Activation of GIRK1/2 (unknown origin) transfected in HEK293 cells at 20 uM after 4 mins by thallium flux-based fluorescence assay relative to ML297; type: cell-based; summary of the method: as §2
# [5] = molecular target: T4, Kir3.1/Kir3.2 (Homo sapiens); test: Activation of GIRK1/2 (unknown origin) by cell-based thallium flux assay relative to control
# Summary of the method: as §1, with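 “7.4. Compounds (11-point, threefold dilutions) added 4 min before a thallium sulfate/bicarbonate stimulus.” for “7.4.”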
# Kir3.1/Kir3.4 [6] = molecular target: T2, Kir3.1/Kir3.4; test: Activation of GIRK1/4 (unknown origin) by cell-based thallium flux assay
# Summary of the method: as §1, with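 “7.4. Compounds (11-point, threefold dilutions) added 4 min before a thallium sulfate/bicarbonate stimulus.” for “7.4.”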
# [7] = molecular target: T3, Kir3.1/Kir3.4 (Homo sapiens); test: Activation of GIRK1/4 (unknown origin) by cell-based thallium flux assay relative to control
# Summary of the method: as §1, with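 “7.4. Compounds (11-point, threefold dilutions) added 4 min before a thallium sulfate/bicarbonate stimulus.” for “7.4.”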
# Kir3.1/Kir3.2 [8] = molecular target: T1, Kir3.1/Kir3.2; test: Activation of GIRK1/2 (unknown origin) by cell-based thallium flux assay; summary of the method: as §1
# Kir3.1/Kir3.2 [9] = molecular target: T1, Kir3.1/Kir3.2; test: Activation of recombinant human GIRK1/2 expressed in Xenopus oocytes by two-electrode voltage clamp method; type: cell-based, Oocyte
# Kir3.1/Kir3.4 [10] = molecular target: T2, Kir3.1/Kir3.4; test: Activation of recombinant human GIRK1/4 expressed in Xenopus oocytes by two-electrode voltage clamp method; type: cell-based, Oocyte
EC50 (Kir3.1/Kir3.2 [1]) [µM],EC50 (Kir3.1/Kir3.4 [2]) [µM],Efficacy [3] [%],Efficacy [4] [%],Structure (SMILES),also measured
2.9,6.2,115,91,Cc1ccc(NC(=O)Nc2ccc(C)c(S(=O)(=O)N(C)C)c2)cc1Cl,
,,29,83,Cc1ccc(NC(=O)Nc2cccc(C#N)c2)cc1S(=O)(=O)N(C)C,
> 10,,22,,O=C(Cc1ccccc1Cl)Nc1cccc(Cl)c1,
1.1,1.8,55,89,Cc1ccc(NC(=O)Nc2cccc(F)c2)cc1S(=O)(=O)N(C)C,
,,,,Cc1ccc(NC(=O)Cc2ccccc2Br)cc1S(=O)(=O)N(C)C,Efficacy [5]: 108%; EC50 (Kir3.1/Kir3.4 [6]): 1.6 µM; Efficacy [7]: 114%
> 10,,17,,O=C(Cc1ccccc1Cl)Nc1ccc(Cl)c(C(F)(F)F)c1,
,,100,94,Cc1ccc(NC(=O)Nc2ccccc2)cc1S(=O)(=O)N(C)C,
,,,,CN(C)S(=O)(=O)c1cccc(NC(=O)Cc2ccccc2Cl)c1,Efficacy [5]: 55%; EC50 (Kir3.1/Kir3.4 [6]): 1.6 µM; EC50 (Kir3.1/Kir3.2 [8]): 3.3 µM; Efficacy [7]: 123%
> 10,> 10,,,O=C(Cc1ccccc1Cl)Nc1ccc(Cl)cc1,
> 10,> 10,,,CS(=O)(=O)c1cc(NC(=O)Cc2ccccc2Cl)ccc1F,
,,,,Cc1ccc(NC(=O)Cc2ccc(F)cc2)cc1S(=O)(=O)N(C)C,Efficacy [5]: 107%; EC50 (Kir3.1/Kir3.4 [6]): 5.2 µM; EC50 (Kir3.1/Kir3.2 [8]): 3.6 µM; Efficacy [7]: 108%
2.7,6.8,106,94,Cc1ccc(NC(=O)Nc2ccccc2Cl)cc1S(=O)(=O)N(C)C,
,,76,44,CC(C)(C)c1cccc(NC(=O)Cc2ccccc2Cl)c1,
> 10,> 10,,,O=C(Cc1ccccc1Cl)Nc1cc(Cl)cc(C(F)(F)F)c1,
3.3,2.8,72,92,Cc1ccc(NC(=O)Nc2ccc(Cl)cc2)cc1S(=O)(=O)N(C)C,
,,,,Cc1ccc(NC(=O)Cc2ccccc2Cl)cc1S(=O)(=O)N(C)C,Efficacy [5]: 110%; EC50 (Kir3.1/Kir3.4 [6]): 1.1 µM; EC50 (Kir3.1/Kir3.2 [8]): 1.1 µM; Efficacy [7]: 104%
,,,,C[C@@H]1O[C@@H](O[C@H]2[C@H](Oc3cc(O)c4c(c3)O[C@H](c3ccc(O)cc3)CC4=O)O[C@H](CO)[C@@H](O)[C@@H]2O)[C@H](O)[C@H](O)[C@H]1O [NARINGIN],EC50 (Kir3.1/Kir3.2 [9]): > 100 µM; EC50 (Kir3.1/Kir3.4 [10]): > 100 µM
> 10,2.1,20,,O=C(Cc1ccccc1Cl)Nc1ccc(C(F)(F)F)cc1,
> 10,,119,,O=C(Cc1ccccc1Cl)Nc1cccc(OC(F)F)c1,
,,,,CN(C)S(=O)(=O)c1cccc(NC(=O)Cc2ccc(Cl)cc2)c1,Efficacy [5]: 71%; EC50 (Kir3.1/Kir3.4 [6]): 2.2 µM; EC50 (Kir3.1/Kir3.2 [8]): 2.3 µM; Efficacy [7]: 64%
> 10,> 10,,,COc1ccc(OC)c(NC(=O)Nc2ccc(C)c(S(=O)(=O)N(C)C)c2)c1,
1.7,5.6,104,101,COc1ccc(NC(=O)Nc2ccc(C)c(S(=O)(=O)N(C)C)c2)cc1,
> 10,> 10,,,Cc1cccc(NC(=O)Cc2ccccc2Cl)c1,
1.5,> 10,,26,Cc1ccc(NC(=O)Nc2ccc(C(F)(F)F)cc2)cc1S(=O)(=O)N(C)C,
3.9,7.8,72,111,Cc1ccc(NC(=O)Nc2ccccc2F)cc1S(=O)(=O)N(C)C,
